The results in this text go back to ChEMBL document CHEMBL3085696, “Aurora isoform selectivity: design and synthesis of imidazo[4,5-b]pyridine derivatives as highly selective inhibitors of Aurora-A kinase in cells” (J Med Chem, 2013).

Data set [1] concerns the target T1, Aurora kinase A (Homo sapiens) (UniProt O14965).
T1 sequence (whole entry): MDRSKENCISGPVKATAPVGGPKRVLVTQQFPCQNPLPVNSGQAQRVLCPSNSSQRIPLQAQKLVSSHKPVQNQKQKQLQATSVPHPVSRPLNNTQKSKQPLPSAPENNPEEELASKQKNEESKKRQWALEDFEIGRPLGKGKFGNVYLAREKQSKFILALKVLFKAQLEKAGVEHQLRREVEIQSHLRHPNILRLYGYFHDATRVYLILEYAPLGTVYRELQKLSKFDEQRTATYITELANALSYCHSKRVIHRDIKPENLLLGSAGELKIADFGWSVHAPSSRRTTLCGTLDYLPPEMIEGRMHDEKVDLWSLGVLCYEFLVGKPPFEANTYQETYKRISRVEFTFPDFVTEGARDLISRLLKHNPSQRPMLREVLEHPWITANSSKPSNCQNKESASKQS
As to conditions: 1 uM.

For data set [2], the target named is T2, Aurora kinase A (Homo sapiens, UniProt O14965).
T2 sequence (O14965 whole entry): T1 sequence (whole entry)
The data set is described as follows: Inhibition of autophosphorylation of N-terminal Myc tagged wild type aurora-A at T288 in human HCT116 cells after 2 hrs. Type of data set: cell-based, HCT-116. Put shortly:
(§1)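 Cells transfected with N-terminal Myc-tagged Aurora-A (wild type or T217E, L215R or R220K mutant, made by Quikchange mutagenesis), then exposed to a range of inhibitor concentrations for 2 h. Lysed in LDS sample buffer, sonicated, boiled, run on LDS-PAGE and blotted to nitrocellulose. Probed with anti-P-T288 (Aurora-A autophosphorylation) and anti-P-histone H3 S10 (Aurora-B substrate) antibodies. Blots quantified and IC50 fitted.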

For a further data set, the system named is HCT-116. Put plainly: Antiproliferative activity against human HCT116 cells. Type of data set: functional.
Data set [3] is described as follows: Metabolic stability in CD1 mouse liver microsomes at 10 uM after 30 mins. The class given is ADME, Microsome. Summed up: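 Compound at 10 μM incubated with male CD1 mouse liver microsomes (1 mg/mL protein) plus NADPH 1 mM, UDPGA 2.5 mM and MgCl2 3 mM in 10 mM PBS at 37 °C, for 0 and 30 min. Controls omit cofactors. Percent remaining measured by LC/MS.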
(In general: Liver microsomes are a subcellular fraction often used to study metabolism.)

The target in data set [4] is Aurora kinase A (Homo sapiens, UniProt O14965, R220K). The data set is described as follows: Inhibition of autophosphorylation of aurora-A R220K mutant at T288 in human HCT116 cells after 2 hrs. Type of data set: cell-based, HCT-116. Summed up: as §1
Data set [5] has as its system Mus musculus. The data set is described as follows: Volume of distribution in Balb/C mouse at 5 mg/kg, iv and po. Also noted: dose 5 mg/kg, route oral. The class given is ADME, organism-based. Conditions: in vivo. Summed up:
(§2)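 Female Balb/C mice given 5 mg/kg po or iv in 10% DMSO/5% Tween 20 in saline. Terminal cardiac-puncture plasma taken at 5, 15, 30 min and 1, 2, 4, 6, 24 h. Methanol precipitation with olomoucine internal standard. Analysis by LC/MS (ESI+ MRM).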

The test system of another data set is HeLa. The data set is described as follows: Selectivity ratio of IC50 for aurora-B-mediated histone H3 phosphorylation at S10 in human HeLa cells to IC50 for autophosphorylation of N-terminal Myc tagged aurora-A at T288 in human HeLa cells. Type of data set: cell-based. Summed up: (§3)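 Cells transfected with Myc-tagged Aurora-A (wild type or T217E, L215R, R220K mutants) and treated with inhibitor concentrations for 2 h. Lysed in LDS buffer; SDS-type PAGE and western blot. Blots probed for P-T288 (Aurora-A autophosphorylation) and phospho-histone H3 S10 (Aurora-B substrate). Blots quantified; IC50 derived; ratio taken as H3 IC50 over T288 IC50.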

In data set [6] the test system is Mus musculus. Put plainly: Oral bioavailability in Balb/C mouse at 5 mg/kg. The class given is ADME, organism-based. Conditions: in vivo. Put shortly: as §2
Data set [7] deals with T3, Aurora kinase B (Homo sapiens, UniProt Q96GD4). Put plainly: Inhibition of N-terminal Myc tagged aurora-B-mediated histone H3 phosphorylation at S10 in human HeLa cells after 2 hrs. The class given is cell-based. Summed up: as §3
Data set [8] deals with T4, Aurora kinase A (Homo sapiens, UniProt O14965, T217E). The data set is described as follows: Inhibition of autophosphorylation of aurora-A T217E mutant at T288 in human HeLa cells after 2 hrs. Type of data set: cell-based. Put shortly: as §1
Data set [9] addresses T3, Aurora kinase B. Put plainly: Inhibition of N-terminal Myc tagged aurora-B-mediated histone H3 phosphorylation at S10 in human HCT116 cells after 2 hrs. Type of data set: cell-based, HCT-116. Put shortly:
as §1

The target of data set [10] is T4, Aurora kinase A. Put plainly: Inhibition of autophosphorylation of aurora-A T217E mutant at T288 in human HCT116 cells after 2 hrs. The class given is cell-based, HCT-116. Put shortly:
as §1

Data set [11] addresses T2, Aurora kinase A. Put plainly: Inhibition of autophosphorylation of N-terminal Myc tagged aurora-A at T288 in human HCT116 cells after 2 hrs. Type of data set: cell-based, HCT-116. Summed up:
as §3

For data set [12], the target named is Aurora kinase A (Homo sapiens, UniProt O14965, L215R). Put plainly: Inhibition of autophosphorylation of aurora-A L215R mutant at T288 in human HCT116 cells after 2 hrs. The class given is cell-based, HCT-116. Put shortly: as §1
A short description of data set [13]: Metabolic stability in human liver microsomes at 10 uM after 30 mins. Type of data set: ADME. Summed up: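 Mixed-gender pooled human liver microsomes (1 mg/mL) incubated with compound at 10 μM plus NADPH 1 mM, UDPGA 2.5 mM and MgCl2 3 mM in 10 mM PBS at 37 °C, for 0 and 30 min. Cofactor-free controls included. Percent remaining measured by LC/MS.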
Data set [14] deals with T2, Aurora kinase A. Put plainly: Inhibition of N-terminal HIS-tagged aurora-A (unknown origin) using 5FAM-LRRASLG-CONH2 as substrate after 60 mins. Summed up: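 Aurora-A (5 nM N-terminal His-tagged) incubated with 1.5 μM 5FAM-LRRASLG-CONH2 peptide and 20 μM ATP in 50 mM Tris pH 7.4, 200 mM NaCl, 5 mM MgCl2, 2 mM DTT, 0.1% Tween 20. Runs 60 min at room temperature; EDTA stop. Microfluidic separation of product from substrate. Duplicate 8-point curves, 0.25 pM–200 μM final, 1–2% DMSO. IC50 from four-parameter logistic fit.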

The target of data set [15] is Glycogen synthase kinase-3 beta (Homo sapiens) (UniProt P49841). Conditions: 1 uM.
Data set [16] in a line: Antiproliferative activity against human MV411 cells. The class given is functional. As to conditions: MV4-11.
Data set [17] addresses T3, Aurora kinase B. Put plainly: Inhibition of full-length aurora-B (unknown origin) using 5FAMLRRASLG-CONH2 as substrate after 60 mins. Put shortly:
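Full-length Aurora-B/INCENP complex (1 nM) incubated with 1.5 μM 5FAM-LRRASLG-CONH2 peptide and 15 μM ATP in Tris pH 7.4 buffer with NaCl, MgCl2, DTT, Tween 20. Runs 60 min at room temperature, then EDTA stop. Microfluidic mobility-shift readout of percent conversion. Duplicate 8-point curves, 0.25 pM–200 μM final. IC50 by four-parameter logistic fit.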

T3 sequence (Q96GD4 whole entry): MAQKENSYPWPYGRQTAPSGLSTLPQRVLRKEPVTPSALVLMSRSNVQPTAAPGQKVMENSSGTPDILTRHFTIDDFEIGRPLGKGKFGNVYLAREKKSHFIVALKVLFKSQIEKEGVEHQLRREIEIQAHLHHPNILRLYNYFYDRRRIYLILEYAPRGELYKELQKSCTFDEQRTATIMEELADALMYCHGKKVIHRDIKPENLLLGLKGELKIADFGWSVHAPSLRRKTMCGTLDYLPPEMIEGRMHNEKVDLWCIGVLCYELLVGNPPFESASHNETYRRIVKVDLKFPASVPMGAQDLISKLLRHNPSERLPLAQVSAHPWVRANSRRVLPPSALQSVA
T4 sequence (O14965 whole entry I57V/T217E): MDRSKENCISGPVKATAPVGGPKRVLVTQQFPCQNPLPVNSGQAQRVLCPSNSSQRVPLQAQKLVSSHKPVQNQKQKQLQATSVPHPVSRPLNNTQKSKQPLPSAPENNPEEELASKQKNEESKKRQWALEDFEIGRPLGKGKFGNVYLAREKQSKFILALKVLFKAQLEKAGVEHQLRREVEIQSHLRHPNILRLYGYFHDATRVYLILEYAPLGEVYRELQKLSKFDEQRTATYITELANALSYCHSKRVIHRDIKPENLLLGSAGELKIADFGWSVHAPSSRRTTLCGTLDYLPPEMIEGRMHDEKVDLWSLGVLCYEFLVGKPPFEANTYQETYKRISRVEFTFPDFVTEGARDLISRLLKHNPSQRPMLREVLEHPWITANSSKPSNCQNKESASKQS
Aurora kinase A (Homo sapiens, UniProt O14965, R220K), sequence (O14965 whole entry I57V/R220K): as the sequence (O14965 whole entry I57V/T217E) above, with E217T, R220K counted along it
Aurora kinase A (Homo sapiens, UniProt O14965, L215R), sequence (O14965 whole entry I57V/L215R): as the sequence (O14965 whole entry I57V/T217E) above, with L215R, E217T counted along it
Glycogen synthase kinase-3 beta (Homo sapiens), sequence (P49841 whole entry, looked up): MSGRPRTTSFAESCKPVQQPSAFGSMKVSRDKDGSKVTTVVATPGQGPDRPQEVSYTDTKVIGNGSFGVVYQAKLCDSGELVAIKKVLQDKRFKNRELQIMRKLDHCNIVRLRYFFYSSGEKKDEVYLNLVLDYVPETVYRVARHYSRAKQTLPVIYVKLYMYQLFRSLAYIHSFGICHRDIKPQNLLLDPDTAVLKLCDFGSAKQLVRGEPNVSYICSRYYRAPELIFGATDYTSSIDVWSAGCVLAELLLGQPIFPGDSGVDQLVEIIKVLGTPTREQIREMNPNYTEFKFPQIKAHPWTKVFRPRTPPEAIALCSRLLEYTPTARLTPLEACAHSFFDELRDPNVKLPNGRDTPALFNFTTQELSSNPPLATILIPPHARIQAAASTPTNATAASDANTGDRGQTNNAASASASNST

The term inhibition denotes the percentage by which the read-out fell short of the control. A higher inhibition goes with strong suppression. One may read the IC50 as the point on the concentration scale where inhibition reaches its midpoint. Lower therefore signals greater potency in that assay. As usually defined, the GI50 is the concentration giving 50% growth inhibition. Low values mean greater sensitivity of the cells, high ones lower sensitivity of the cells. As to `Cc1nn(C)cc1-c1nc2c(Oc3ccc(C(=O)Nc4ccccc4)cc3)c(Cl)cnc2[nH]1`, the inhibition in data set [1] and in data set [15] was > 80% each time. Moreover, the IC50 was determined as 29 nM against Aurora kinase A [2]; 27 nM at Aurora kinase A [4]; 76800 nM against Aurora kinase B [7]; 4110 nM on Aurora kinase A [8]; 24600 nM at Aurora kinase B [9]; 960 nM against Aurora kinase A [10]. Besides, the IC50 is 65 nM at Aurora kinase A [11], 27 nM at Aurora kinase A [12], 67 nM against Aurora kinase A [14] and 12700 nM against Aurora kinase B [17]. For the same compound, the 50% growth inhibitory concentration (GI50) in the data set on HCT-116 turned out to be 2300 nM; in data set [16] it was 299 nM. Besides, the results for the metabolized at 0.5 h, 10 µM in data set [3] and in data set [13] were 22% and 9%, respectively. Moreover, in the data set on Mus musculus [5], the Vd was 1.8 L/kg. Moreover, the Ratio IC50 with HeLa was 480. The compound also registered a F in the data set with Mus musculus [6] of 100%.
